Compound activity deposited in PubChem BioAssay by The Scripps Research Institute Molecular Screening Center.
MC4R ag barr = agonists of human melanocortin 4 receptor (MC4R) beta-arrestin. P32245. U2OS MC4R beta-arrestin complementation, luminescence; percent of melanotan II response, DMSO zero. activation, % at 8.9 µM. hit rate 0.98% among 360,000. AID 540308;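 active = activation above a per-plate cutoff, the mean activation of sample wells on that plate plus 3 SD, cut at about 8% in these data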
Target sequence (P32245 whole entry, looked up): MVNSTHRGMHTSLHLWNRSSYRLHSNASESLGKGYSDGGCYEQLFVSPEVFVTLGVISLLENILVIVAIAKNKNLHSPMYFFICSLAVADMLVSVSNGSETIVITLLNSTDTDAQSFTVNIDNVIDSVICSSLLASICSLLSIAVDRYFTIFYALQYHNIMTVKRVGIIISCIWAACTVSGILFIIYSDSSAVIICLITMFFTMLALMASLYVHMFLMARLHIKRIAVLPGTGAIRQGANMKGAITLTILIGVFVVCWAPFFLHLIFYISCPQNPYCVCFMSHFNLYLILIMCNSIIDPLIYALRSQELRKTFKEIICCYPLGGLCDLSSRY
GAA850 FXN act = frataxin GAA850 promoter activation; HEK293 lucGAA850 FXN promoter luciferase reporter, 24 h; percent of 10 µM SAHA response; activation, % at 6 µM; hit rate 0.56% among 360,000; AID 540364;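 active = activation above the average of all compounds screened plus 3 SD, cutoff fixed separately per campaign, cut at about 7.5% in these data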;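 also: 0% = DMSO wells and 100% = 10 µM SAHA wells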
HTR2A ag = agonists of mouse serotonin 5-HT2A receptor (HTR2A); CHO-K1 mHTR2A beta-arrestin complementation, luminescence; percent of 30 µM serotonin response; activation, % at 7.6 µM; hit rate 0.66% among 360,000; AID 624169;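 active = activation above a run cutoff, the mean activation of all tested compounds plus 3 SD, cut at about 14% in these data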;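 also: 0% = plate median of compound wells and 100% = 30 µM serotonin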
AHR act = activators of human aryl hydrocarbon receptor; hit rate 2.5% among 320,000; activation, % at 5 µM; P35869; AHR-responsive luciferase reporter cells, luminescence; in the data active = activation above about 47%;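 also: 0% = vehicle wells and 100% = reference agonist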
MC4R antagonist = blocks human MC4R cAMP signaling | P32245 | AID 540295 | MC4R-expressing cells, MTII-stimulated cAMP, LANCE TR-FRET | hit rate 0.48% among 360,000 | inhibition, % at 6.5 µM;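 active = inhibition above its plate's cutoff, the mean of tested wells on that plate plus 3 SD, cut at about 29% in these data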;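 also: 0% = Melanotan II alone and 100% = Melanotan II plus saturating MCL0020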
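Test system: U2OS cells stably expressing human melanocortin 4 receptor (MC4R); also added: Melanotan II challenge; compound: 6.5 µM single dose; timing: 30-min compound preincubation, 1-h Melanotan II challenge, 1-h detection, room temperature; signal: Eu-cAMP/anti-cAMP TR-FRET, emission 671 nm; repeats: one well per compound, no replicates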
GAA30 FXN cntr = activates GAA30 frataxin promoter, counter-screen for GAA850 activators. activation, % at 6 µM. hit rate 66% among 1,900. AID 588350. HEK293 lucGAA30 FXN promoter luciferase, 24 h; DMSO = 0%, 5 µM ipriflavone = 100%. shares compounds with GAA850 FXN act;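 active = mean activation above the mean of solvent-only control wells plus 3 SD, cut at about 22% in these data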;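 also: counterscreen of GAA850 promoter hits where activity marks nonselective or luminescence artifacts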
GAA850 confirm = confirmation of GAA850 frataxin (FXN) promoter activators. shares compounds with GAA850 FXN act. HEK293 lucGAA850 FXN promoter luciferase reporter, 24 h; 100% = activation by SAHA. activation, % at 6 µM. hit rate 86% among 1,900. AID 588351;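 active = mean activation above a set limit taken from the primary screen, cut at about 8% in these data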;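 also: 0% = DMSO wells and 100% = 10 µM SAHA wells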
The depositor's hits bear a star; / = no result given. This is a sample that favours compounds with a hit; in the whole collection about 4.7% have one here.

SMILES | MC4R ag barr | GAA850 FXN act | HTR2A ag | AHR act | MC4R antagonist | GAA30 FXN cntr | GAA850 confirm
COCCNC(=O)NC1(C(F)(F)F)Oc2ccc(Cl)cc2O1 (stereo not drawn) | 1 | 15* | -2 | 1 | -2 | 17 | 11*
COc1ccc(OC)c(NC(=O)c2ccccc2OC(C)=O)c1 | 2 | 1 | 0 | 26 | 4 | / | /
CC(C)(C)OC(=O)N(CC1CCNCC1)C(=O)c1[nH]c(C(F)(F)F)nc1-c1ccccc1 | / | / | -6 | / | / | / | /
COc1ccc(OCC(=O)N2CCC3(CC2)CC(=O)c2ccccc2O3)cc1 | -2 | 1 | 6 | -1 | 7 | / | /
COc1ccc(C2=CC(=O)N(Nc3ccccc3)C2=O)cc1 | 0 | 8.2* | 1 | 7 | -18 | 25* | 11*
CCOC(=O)c1cnc2cc3c(cn2c1=O)CCCC3 | 0 | 8.2* | 0 | -2 | 5 | 98* | 34*
CC1(C)C(=O)NCCN1C(=O)CCC(=O)O | 0 | 7.9* | -1 | 0 | 9 | 16 | 5
CC1CCCN(c2nc3ccsc3c(=O)s2)C1 (stereo not drawn) | 5 | 11* | 1 | -5 | -7 | 82* | 35*
COc1ccc2nc(SCC(=O)N3CC(=O)Nc4ccccc43)c(C#N)cc2c1 | 1 | -4 | 9 | 43 | -5 | / | /
Nc1nn2cc(-c3ccc(Br)cc3)nc2c2ccccc12 | 1 | 12* | -2 | 65* | 20 | 120* | 50*
CN1C(=O)/C(=C\c2ccncc2)SC1=Nc1ccccc1 | 0 | 8.4* | 1 | 12 | 1 | -1 | 7
C=C1CCN([C@@H](Cc2ccccc2)C(=O)NCCC(C)C)S(=O)(=O)c2ccccc21 | 0 | 8.0* | 2 | 3 | 11 | 12 | 6
Cn1ccc(C(=O)OCC(=O)Nc2ccccc2Cl)n1 | -2 | 1 | -5 | / | 10 | / | /
O=C(/C=C/c1ccccc1[N+](=O)[O-])c1ccccc1Br | 4 | 9.0* | -3 | 12 | 6 | 75* | 43*
COc1ccc(NC(=O)c2sc3ncnc(N4CCN(c5ccccn5)CC4)c3c2C)cc1Cl | 3 | -3 | -2 | -2 | 4 | / | /
Cc1ccc2nc(SCC(=O)Nc3cc([N+](=O)[O-])ccc3F)[nH]c2c1 | 0 | 0 | -8 | 40 | -3 | / | /
CCCCn1c(SCC(=O)c2ccc(OC)c(OC)c2)nc2cc(S(N)(=O)=O)ccc21 | -2 | -1 | 1 | 7 | 5 | / | /
Nc1ccc2c(c1)C(=NO)c1cc([N+](=O)[O-])ccc1-2 | 0 | 13* | 2 | / | 26 | 79* | 35*
O=C(CS(=O)(=O)c1ccccc1)N1CCc2ccccc21 | -2 | 8.5* | -3 | 33 | 13 | 99* | 30*
CCNc1nc(SCC(=O)Nc2ccc(Cl)c(Cl)c2)nc(N2CCOCC2)n1 | 4 | 1 | 8 | 5 | 13 | / | /
O=C(NCc1cccc(Cl)c1)C1Cc2c(-c3ccccc3)ccnc2O1 (stereo not drawn) | 1 | -2 | -11 | / | -7 | / | /
Cc1cc(C)c2c(N)c3cccc(C)c3nc2n1 | -4 | 8.0* | -1 | 69* | 4 | 12 | 143*
CC1=NNC(=O)C1CCC(=O)N/N=C/C(Br)=C/c1ccccc1 (stereo not drawn) | -1 | 12* | -3 | 45 | 2 | 24* | 5
